What was measured:
Cowpox virus [1] = test: Antiviral activity against Cowpox virus Brighton in HFF cells assessed as reduction in plaque formation; type: functional, organism-based
HFF = test: Cytotoxicity against human HFF cells by neutral red uptake; type: functional
Method in brief: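 Uninfected HFF cells in 96-well plates were exposed to various drug concentrations for 7 days, then stained with neutral red.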

Cowpox virus [2] = test: Antiviral activity against Cowpox virus Brighton in HFF cells assessed as reduction in cytopathogenicity; type: functional, organism-based
Vaccinia virus = test: Antiviral activity against Vaccinia virus Copenhagen in HFF cells assessed as reduction in plaque formation; type: functional, organism-based; conditions: Orthopoxvirus vaccinia

## CC(=O)OC[C@H]1O[C@@H](n2cc(/C=C3\C(=O)N(c4ccccc4)N=C3C)c(=O)[nH]c2=O)C[C@@H]1OC(C)=O
Cowpox virus [1]
  EC50: 48 µM
HFF
  CC50: > 252 µM
Cowpox virus [2]
  EC50: 33.7 µM
Vaccinia virus
  EC50: 56 µM

## Nc1ccn(C[C@@H](CO)OCP(=O)(O)O)c(=O)n1 [CIDOFOVIR]
HFF
  CC50: > 317 µM
Cowpox virus [2]
  EC50: 7.1 µM
Vaccinia virus
  EC50: 20 µM
